Test [1] relates to Mus musculus. In words: Anti-inflammatory activity in FVB mouse with zymosan-induced sterile peritonitis assessed as reduction in PMN infiltration in peritoneal inflammatory exudates at 10 ng, ip measured at 4 hrs dosed 10 mins before zymosan challenge by light microscopy and flow cytometry. Format: functional. In short, it runs like this: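 Male FVB mice, 6–8 weeks old, were dosed i.p. with 10 ng in saline with 0.1% EtOH, then zymosan 1 mg/mouse i.p. 10 min later. Peritoneal lavage was collected at 4 h in PBS without Ca/Mg. Leukocytes were enumerated by light microscopy and flow cytometry. Mean ± SEM, n = 4 mice per treatment.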
In general terms: A flow cytometer gives signals particle by particle.

Test [2] deals with Mus musculus. The test can be described thus: Anti-inflammatory activity in FVB mouse with zymosan-induced sterile peritonitis assessed as reduction in PGD2 in peritoneal inflammatory exudates at 10 ng, ip dosed 10 mins before zymosan challenge by LC-MS/MS based targeted lipid mediator metabololipidomics. Format: functional. In short, it runs like this: (§1)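 Male FVB mice, 6–8 weeks old, received 10 ng i.p. in saline with 0.1% EtOH as vehicle, then zymosan 1 mg/mouse i.p. 10 min later. Peritoneal lavage was taken at 4 h in PBS without Ca/Mg. Eicosanoids were measured by LC/MS-MS after solid-phase extraction, identified with at least six diagnostic ions and quantified against linear calibration curves. Mean ± SEM, n = 4 mice per group.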

Test [3] concerns Mus musculus. In words: Anti-inflammatory activity in FVB mouse with zymosan-induced sterile peritonitis assessed as reduction in PGF2alpha in peritoneal inflammatory exudates at 10 ng, ip dosed 10 mins before zymosan challenge by LC-MS/MS based targeted lipid mediator metabololipidomics. Type of test: functional. In short, it runs like this: as §1
The subject of test [4] is Mus musculus. In words: Anti-inflammatory activity in FVB mouse with zymosan-induced sterile peritonitis assessed as reduction in TXB2 in peritoneal inflammatory exudates at 10 ng, ip dosed 10 mins before zymosan challenge by LC-MS/MS based targeted lipid mediator metabololipidomics. Type of test: functional. In short, it runs like this: as §1
For test [5], the species on record is Homo sapiens. In words: Inhibition of LTB4-induced cell adhesion to fibronectin in human primary PMN at 0.1 to 10 nM pre-incubated for 10 mins followed by LTB4 stimulation by flow cytometry. Format: functional. As to conditions: in the assay text read “flow chamber assay with microscopy” for “flow cytometry”. In short, it runs like this: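 Purified human PMN were pretreated 10 min at room temperature, then stimulated with 10 nM LTB4 for 10 min at room temperature. Cells at 1 × 10^6/mL were perfused over fibronectin-coated chambers at 0.5 mL/min for 5 min. Adherent cells were counted in six random fields by imaging. Three independent experiments; paired t test versus vehicle.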

A short description of test [6]: Inhibition of IL8-induced chemotaxis of human primary PMN at 0.01 to 100 nM pre-incubated for 15 mins followed by IL8 stimulation by PrestoBlue fluorescence assay.
The nature of test [7]: Inhibition of LTB4-induced chemotaxis of human primary PMN at 0.01 to 100 nM pre-incubated for 15 mins followed by LTB4 stimulation by PrestoBlue fluorescence assay.
For test [8], the species on record is Homo sapiens. The test can be described thus: Inhibition of IL8-induced chemotaxis of human primary PMN at 0.01 to 100 nM pre-incubated for 15 mins followed by IL8 stimulation by PrestoBlue fluorescence assay.
The species entered for test [9] is Homo sapiens. In words: Inhibition of LTB4-induced chemotaxis of human primary PMN at 0.01 to 100 nM pre-incubated for 15 mins followed by LTB4 stimulation by PrestoBlue fluorescence assay.

We go through two molecules from ChEMBL document CHEMBL3352688, “Synthesis and anti-inflammatory and pro-resolving activities of 22-OH-PD1, a monohydroxylated metabolite of protectin D1” (2014).

Activity calls are given as the source filed them. The calls are words filed in the database; no cut-off is given here.

Take `O=C(O)CC/C=C\C/C=C\C[C@@H](O)/C=C/C=C/C=C\[C@@H](O)C/C=C\CCO`: the “inhibition (INH)” value with Mus musculus [1] stood at 43%; with Mus musculus [2], 27%; with Mus musculus [3], 43%; in the test on Mus musculus [4] it was 48%; in test [6], 23%; in [7], 19%. The inhibition entry in the test listed under Homo sapiens [5] was “Active”.
`CC/C=C\C[C@H](O)\C=C/C=C/C=C/[C@H](O)C/C=C\C/C=C\CCC(=O)O`: in the test with Mus musculus [1], the “inhibition (INH)” value came to 54%. For the same molecule, the inhibition result in the test on Mus musculus [2], in the test with Mus musculus [3], with Mus musculus [4], in the test filed under Homo sapiens [5], in the test filed under Homo sapiens [8] and in the test listed under Homo sapiens [9] was “Active” each time.
